CHOP UPR activ = activators of apoptotic CHOP UPR arm, primary screen, cell-based, CHO-CHOP luciferase reporter, luminescence, uHTS | UPR activation; percent of tunicamycin response over DMSO baseline | activation, % at 10 µM | 330,000 tested, 0.34% active;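 active = at 10 µM dose, activation of 40% or more, normalized to positive control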;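 note: 100% = tunicamycin at 10 µg/mL and 0% = DMSO alone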
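Assay system: CHO cells with stable CHOP pathway luciferase reporter; Buffer or medium: F12 plus 10% serum; Times: 16-18 h cell attachment, then 6 h compound exposure, 37 °C; Signal: luciferase luminescence; Read-out basis: percent activation relative to tunicamycin control; Control set: tunicamycin high control, DMSO low control.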
TLR4-MyD88 BLA = inhibitors of TLR4-MyD88 association in cells, primary screen, cell-based, HeLa CL3-4, BLA complementation, FRET ratio; 200,000 tested, 0.18% active; inhibition, % at 8.4 µM; HeLa CL3-4 TLR4/MyD88 BLA complementation; in the data active = inhibition above about 25%;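 note: 0% = vehicle and 100% = reference inhibitor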
XBP1 UPR activ = activators of adaptive XBP1 UPR arm, primary screen, cell-based, CHO-XBP1 luciferase reporter, luminescence, uHTS | IRE1-XBP1 UPR activation; percent of tunicamycin response, DMSO as zero | activation, % at 20 µM | 330,000 tested, 0.33% active | AID 463104, 2010;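 active = versus positive control, 20 µM dose yields 30% or more activation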;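 note: 100% = tunicamycin at 10 µg/mL and 0% = DMSO only wells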
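Material: IRE1-XBP1 luciferase reporter CHO line / Quantity: one thousand reporter cells per well / Buffer or medium: F12 with 10% serum / Compound: 20 µM single concentration, DMSO 1% / Times: 6 h treatment, 37 °C / Detection: Steady-Glo luciferase glow luminescence, 10 min after reagent addition / Benchmarks: tunicamycin high, DMSO low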
CHOP inh = inhibitors of CHOP promoter induction, primary screen, cell-based, unfolded protein response, luciferase reporter; CHO-K1 CHOP-promoter luciferase, tunicamycin-induced, 15-18 h; inhibition, % at 10 µM; 220,000 tested, 3.8% active; AID 2732, 2010;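 active = compounds that reduced the stress-induced luciferase reporter signal by more than about 70% of percent inhibition, limit read from the data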;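 note: 0% = tunicamycin plus vehicle and 100% = wells without tunicamycin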
TLR9-MyD88 block = inhibitors of TLR9-MyD88 association in cells, primary screen, cell-based, CHO, BLA complementation, fluorescence. Toll-like receptor 9 (Homo sapiens) + Myeloid differentiation primary response protein …. CCF4 FRET ratio. inhibition, % at 4.98 µM. 340,000 tested, 0.21% active;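 active = inhibition above the mean over all tested compounds plus 3 SD, cut at about 21% in these data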;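 note: 0% = DMSO only wells and 100% = clavulanate BLA inhibitor control wells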
NOD2-RIPK2 inh = NOD2-RIPK2 binding disruptors in cells, primary screen, fluorescence, CHO cells, BLA complementation; AID 624267, 2012; Receptor-interacting serine/threonine-protein kinase 2 (Homo sapiens), O43353; CCF4 ratio; 360,000 tested, 0.38% active; inhibition, % at 4.98 µM; in the data active = inhibition above about 21%;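 note: 0% = vehicle only and 100% = reference blocker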
XBP1 UPR conf = IRE1-XBP1 UPR arm activators, confirmation, cell-based, CHO-XBP1 luciferase reporter, luminescence, single concentration. shares compounds with XBP1 UPR activ. activation, % at 20 µM. 1,000 tested, 63% active. AID 485299, 2010;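 active = reporter signal at least 30% of the positive control's activation in two or more of four replicate wells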;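 note: plate controls were DMSO negative control for no effect and tunicamycin 10 µg/mL positive control for full effect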
* = called active by the depositor; x = no result shown. This is one part of a sample in which hits are shown more often than they occur.

SMILES	CHOP UPR activ	TLR4-MyD88 BLA	XBP1 UPR activ	CHOP inh	TLR9-MyD88 block	NOD2-RIPK2 inh	XBP1 UPR conf
CC1(C)Cc2nc3oc4c(=O)n(CC(=O)Nc5cccc(Cl)c5)cnc4c3cc2CO1	11	x	59*	-17	-5	2	20
COc1cc(CNC(=O)c2cc(-c3ccc(F)cc3C)n[nH]2)cc(OC)c1	x	x	x	x	x	-1	x
COc1ccc2cc3c(N)nn(C(=O)C4CCC(C(C)(C)C)CC4)c3nc2c1 (configuration not stated)	-3	2	111*	67	-11	-8	37*
CCCc1cc(-c2nc(N)ncc2-c2csc(C)n2)c(O)cc1OC	0	4	1	47	-26	-6	x
CC(C)(O)/C=C/C[C@](C)(O)C1CC[C@]2(C)C1[C@H](O[C@H]1O[C@@H](CO)[C@H](O)[C@@H](O)[C@@H]1O)CC1[C@@]3(C)CC[C@H](O)C(C)(C)C3[C@@H](O)C[C@]12C (some centres not stated)	1	x	-2	x	1	-8	x
OC(CN1CCN(C(c2ccccc2)c2ccccc2)CC1)c1ccccc1 (configuration not stated)	0	x	-5	x	4	8	x
CC1(C)Cc2c(c(N3CCOCC3)nc3sc4c(NCC5CCCO5)nnnc4c23)CS1 (configuration not stated)	9	x	33*	0	-14	3	6
O=C(Nc1cccnc1)c1sc(Nc2ccccc2F)nc1-c1ccccc1	4	-5	38*	-7	-16	-3	23
C=CCn1c(SCc2nc3ccccc3c(=O)[nH]2)nc2sc3c(c2c1=O)CCCC3	0	x	132*	-12	x	x	-1
CCOC(=O)c1sc(-c2ccccc2)cc1NC(=O)Nc1ccc([N+](=O)[O-])cc1	16	-5	199*	91*	-4	-1	163*
COc1ccccc1/C=N\NC(=O)c1ccc(COc2ccc(C)c(C)c2)o1	2	x	41*	x	-6	-4	0
Cc1ccc2c(n1)sc1c(-c3ccc(Br)cc3)c(C#N)c(N)nc12	0	-15	61*	82*	-13	-2	43*
CCCCCCCCCCOC(=O)Cn1c(COc2ccc(Cl)cc2)[n+](C)c2ccccc21	-1	x	36*	x	7	18	36*
CCC(CC)C(=O)N(C)c1c(C)nc2c(OCC=C(C)C)cccn12	x	x	x	x	x	4	x
COc1ccc(NC(=O)C2(C)Cc3c(-c4ccc(N(C)C)cc4)ccnc3O2)cc1 (configuration not stated)	x	x	x	x	x	5	x
Cc1ccccc1OCC(O)CNC1CCC(NCC(O)COc2ccccc2C)CC1 (configuration not stated)	56*	x	43*	x	-1	16	11
N#CCC(=O)N/N=C/c1cn(Cc2ccccc2C#N)c2ccccc12	2	x	3	-8	2	-6	x
CCOc1ccc(N2C(=O)C(=O)/C(=C(/O)c3ccccc3)C2c2ccccc2[N+](=O)[O-])cc1 (configuration not stated)	0	x	34*	-15	8	15	0
COc1ccc(NC(=O)N(C)C[C@@H]2Oc3cc(C#CCN(C)C)ccc3S(=O)(=O)N([C@H](C)CO)C[C@H]2C)cc1	x	x	x	x	3	-13	x
Cc1cccc2c1Sc1ccc(Cl)cc1CC2N1CCNCC1 (configuration not stated)	8	x	31*	x	x	x	37*
O=C(N[C@@H]1C/C=C\C[C@H](CC(=O)N(CCO)Cc2ccccc2)C(=O)N[C@@H](Cc2ccccc2)COC1=O)OCC1c2ccccc2-c2ccccc21	33	x	50*	x	-6	-7	13
CSC(=S)NN=C(C)c1cccc(C)n1	x	x	x	x	9	3	x
CC(C)=CCc1c2c(c3occ(-c4ccc(O)cc4)c(=O)c3c1O)C=CC(C)(C)O2	5	7	56*	76*	-13	6	50*
O=C(NC(=S)Nc1cc(-c2nc3ccccc3[nH]2)ccc1Cl)c1ccc2c(c1)OCO2	19	-12	96*	94*	-14	-14	164*
Cc1ccc(C(C(=O)NCc2ccco2)N(C(=O)CNC(=O)c2cccs2)c2c(C)cc(C)cc2C)cc1 (configuration not stated)	25	7	36*	74*	2	-6	32*
SMILES	CHOP UPR activ	TLR4-MyD88 BLA	XBP1 UPR activ	CHOP inh	TLR9-MyD88 block	NOD2-RIPK2 inh	XBP1 UPR conf
CC(=O)N1CCN(S(=O)(=O)c2cccc(C(=O)Nc3ccccc3N3CCCC3)c2)CC1	0	x	-1	x	-8	-11	x
COc1ccc(S(=O)(=O)N2CCCCC2)cc1NC(=O)c1cccc(S(=O)(=O)N2CCOCC2)c1	x	x	x	x	-5	3	x
CCC(=O)c1ccc(OCC(=O)OC(C)C(=O)Nc2c(C)n(C)n(-c3ccccc3)c2=O)cc1 (configuration not stated)	x	x	x	x	-10	5	x
Cc1cc(C)c2c(CC(=O)NC(C)C)coc2c1	1	5	0	11	5	-6	x
COc1ccc(CCn2c(=S)[nH]c3cc(C(=O)NCc4ccco4)ccc3c2=O)cc1OC	5	-3	62*	96*	7	-6	66*
COc1cccc(C2Nc3ccc4ccccc4c3C3=C2C(=O)CCC3)c1O (configuration not stated)	2	x	57*	x	-1	3	8
Cn1cc(C(N)=O)c2ccccc21	-1	-7	-2	18	1	-16	x
CCOc1cc(/C=N/NC(=O)Cn2nc([N+](=O)[O-])cc2C)cc(Br)c1OCc1ccccc1C	17	0	57*	60	-6	1	80*
O=C(CN1C(=O)c2ccccc2C1=O)NCc1ccccn1	1	-8	1	13	-1	2	x
Cn1c(=O)c2c(nc(SCCCO)n2Cc2ccccc2Cl)n(C)c1=O	-1	-9	-1	15	7	-9	x
COCc1cccc(-c2csc(C(NC(C)=O)c3ccccc3)n2)c1 (configuration not stated)	x	x	x	x	x	-1	x
Cc1ccc(Nc2nc(NCCO)c3ccccc3n2)cc1C	14	x	39*	x	-4	16	39*
CCCCCCCCCCOC(=O)Cn1c(COc2ccccc2)[n+](C)c2ccccc21	10	x	72*	x	-3	0	26
